Where two headings read alike, the source gives them in different places.
Assays:
Type in all cases: biochemical
[1] = target: T1, GMIIb (Golgi α-mannosidase) (Drosophila melanogaster, UniProt Q9VF33); assay: α-mannosidase inhibition assay with pNP-Man, GMIIb; conditions: for SI^a = IC50(LManII)/IC50(GMIIb): selectivity index
T1 sequence (Q9VF33 31-1249): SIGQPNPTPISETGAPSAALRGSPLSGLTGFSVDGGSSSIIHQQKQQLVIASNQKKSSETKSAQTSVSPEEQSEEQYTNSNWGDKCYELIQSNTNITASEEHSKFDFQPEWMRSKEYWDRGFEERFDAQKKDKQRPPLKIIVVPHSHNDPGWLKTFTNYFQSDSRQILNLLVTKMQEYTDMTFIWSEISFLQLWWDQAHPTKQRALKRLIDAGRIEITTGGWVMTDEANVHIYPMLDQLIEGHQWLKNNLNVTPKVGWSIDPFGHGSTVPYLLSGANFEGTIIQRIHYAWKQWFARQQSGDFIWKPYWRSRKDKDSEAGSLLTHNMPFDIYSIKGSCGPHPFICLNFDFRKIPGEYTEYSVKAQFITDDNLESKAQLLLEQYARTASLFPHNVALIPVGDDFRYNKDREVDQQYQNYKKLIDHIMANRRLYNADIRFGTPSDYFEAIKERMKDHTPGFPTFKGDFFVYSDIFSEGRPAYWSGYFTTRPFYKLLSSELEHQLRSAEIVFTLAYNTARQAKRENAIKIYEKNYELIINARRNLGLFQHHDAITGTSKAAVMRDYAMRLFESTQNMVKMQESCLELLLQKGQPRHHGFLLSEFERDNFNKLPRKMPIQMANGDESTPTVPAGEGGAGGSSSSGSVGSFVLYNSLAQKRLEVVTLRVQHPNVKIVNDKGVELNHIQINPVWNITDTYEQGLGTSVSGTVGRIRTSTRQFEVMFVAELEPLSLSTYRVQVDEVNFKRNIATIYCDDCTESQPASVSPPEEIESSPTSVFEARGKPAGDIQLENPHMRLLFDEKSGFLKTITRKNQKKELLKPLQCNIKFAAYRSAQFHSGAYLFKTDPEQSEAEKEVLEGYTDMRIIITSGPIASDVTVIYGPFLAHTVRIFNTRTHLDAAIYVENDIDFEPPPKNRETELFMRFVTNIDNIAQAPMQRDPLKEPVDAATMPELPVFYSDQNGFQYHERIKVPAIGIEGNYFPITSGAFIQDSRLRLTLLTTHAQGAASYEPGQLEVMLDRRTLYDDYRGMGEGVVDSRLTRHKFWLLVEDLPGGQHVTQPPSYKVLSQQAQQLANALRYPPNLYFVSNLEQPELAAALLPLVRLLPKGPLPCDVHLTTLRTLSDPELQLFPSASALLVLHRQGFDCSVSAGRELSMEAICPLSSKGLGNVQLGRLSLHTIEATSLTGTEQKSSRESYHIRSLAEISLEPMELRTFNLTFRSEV

[2] = target: T2, LManII (lysosomal α-mannosidase) (Drosophila melanogaster, UniProt Q9VKV1); assay: α-mannosidase inhibition assay with pNP-Man, LManII; conditions: for Ki: Dixon plots, pNP-Man 0.5-4 mM
T2 sequence (Q9VKV1 25-1080): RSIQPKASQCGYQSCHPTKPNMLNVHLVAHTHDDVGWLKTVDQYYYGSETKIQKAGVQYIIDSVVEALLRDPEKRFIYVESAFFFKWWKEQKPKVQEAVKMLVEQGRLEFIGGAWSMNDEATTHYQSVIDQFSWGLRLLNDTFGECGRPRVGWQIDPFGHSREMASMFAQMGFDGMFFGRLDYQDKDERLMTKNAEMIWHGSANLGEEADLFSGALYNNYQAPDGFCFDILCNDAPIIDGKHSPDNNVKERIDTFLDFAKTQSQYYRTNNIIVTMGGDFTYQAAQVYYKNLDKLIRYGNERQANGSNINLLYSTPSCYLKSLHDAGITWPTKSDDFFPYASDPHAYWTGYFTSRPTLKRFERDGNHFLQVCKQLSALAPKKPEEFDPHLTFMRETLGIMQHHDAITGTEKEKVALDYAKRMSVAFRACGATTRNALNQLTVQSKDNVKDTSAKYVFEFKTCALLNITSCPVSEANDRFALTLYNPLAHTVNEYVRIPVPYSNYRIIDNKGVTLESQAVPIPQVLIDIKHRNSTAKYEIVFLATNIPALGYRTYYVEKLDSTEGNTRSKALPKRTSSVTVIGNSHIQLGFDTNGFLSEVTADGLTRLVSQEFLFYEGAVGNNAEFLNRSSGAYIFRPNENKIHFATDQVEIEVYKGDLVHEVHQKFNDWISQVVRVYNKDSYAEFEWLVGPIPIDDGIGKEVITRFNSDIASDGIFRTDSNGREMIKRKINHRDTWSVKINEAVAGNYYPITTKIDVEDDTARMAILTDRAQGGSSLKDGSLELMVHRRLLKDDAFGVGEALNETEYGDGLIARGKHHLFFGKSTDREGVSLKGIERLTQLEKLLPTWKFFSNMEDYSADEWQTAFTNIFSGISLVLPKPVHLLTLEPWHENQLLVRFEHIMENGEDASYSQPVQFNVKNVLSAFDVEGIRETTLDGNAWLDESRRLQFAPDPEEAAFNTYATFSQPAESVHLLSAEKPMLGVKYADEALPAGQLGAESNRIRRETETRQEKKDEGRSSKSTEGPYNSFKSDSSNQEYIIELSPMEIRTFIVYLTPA
How it was run: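 Recombinant Drosophila lysosomal α-mannosidase, isolated and purified, assayed in 50 mM acetate buffer at pH 5.2. Compound (50 mM DMSO solution diluted in water) preincubated with enzyme 5 min at rt before pNP-Man was added. Incubated 1-2 h at 37 °C, stopped with 0.5 M sodium carbonate, p-nitrophenol read at 405 nm. […] Three independent experiments in duplicate.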

[3] = tested on: Golgi-type mannosidases (GMIIb and AMAN-2); assay: inhibition of and selectivity toward Golgi-type mannosidases, stated jointly; conditions: IC50(LManII)/IC50(GMIIb) or IC50(JBMan)/IC50(AMAN-2)
[4] = read-out: IC50 GMIIb, 2 mM pNP-Man, pH 6.0
[5] = read-out: Ki GMIIb, Dixon plots, pNP-Man 0.5-4 mM, pH 6.0
[6] = read-out: IC50 LManII, 2 mM pNP-Man, pH 5.2

Structure (SMILES) | SI^a = IC50(LManII)/IC50(GMIIb) [1] | IC50 [1, 4] | IC50 [2, 6] | IC50 [1] | IC50 [2] | also measured
OC[C@@H]1[C@H](O)[C@H](O)CN1Cc1ccccc1 [Compound 4, N-Benzyl-1,4-dideoxy-1,4-imino-d-lyxitol] | 61 | – | – | 11 ± 1.3 µM | 675 ± 67 µM | –
OC[C@@H]1[C@H](O)[C@H](O)CN1CC1CCCCC1 [Compound 19, N-Cyclohexylmethyl-1,4-dideoxy-1,4-imino-d-lyxitol] | 54 | – | – | 3.5 ± 0.3 µM | 190 ± 53 µM | –
OC[C@@H]1[C@H](O)[C@H](O)CN1CC1CCOCC1 [Compound 20] | 63 | 15.5 ± 0.5 µM | 980 ± 102 µM | – | – | –
CCCCCCCCCCCCN1C[C@@H](O)[C@@H](O)[C@H]1CO [Compound 21, 1,4-Dideoxy-N-dodecyl-1,4-imino-d-lyxitol] | 30 | – | – | 0.4 ± 0.05 µM | 11.8 ± 1.2 µM | –

Second part, led by results:

SI^a = IC50(LManII)/IC50(GMIIb) [1] | IC50 [1, 4] | IC50 [2, 6] | Structure (SMILES) | IC50 [1] | IC50 [2] | also measured
142 | 2.4 ± 0.1 µM | 340 ± 35 µM | Cl.N=C(N)NCc1ccc(CN2C[C@@H](O)[C@@H](O)[C@H]2CO)cc1 [Compound 9, 1,4-Dideoxy-N-4-guanidinomethylbenzyl-1,4-imino-d-lyxitol hydrochloride] | – | – | Ki [1, 5]: 0.83 µM; Ki ([2]; read-out: Ki LManII, pH 5.2): 165 µM
105 | 4.4 ± 0.2 µM | 460 ± 53 µM | OCC1C(O)C(O)CN1Cc1ccc(I)cc1 (stereo not drawn) [Compound 16, 1,4-Dideoxy-1,4-imino-N-4-iodobenzyl-d-lyxitol] | – | – | –
111 | 7.6 ± 1.1 µM | 845 ± 170 µM | OC[C@@H]1[C@H](O)[C@H](O)CN1Cc1ccc2ccccc2c1 [Compound 17, 1,4-Dideoxy-1,4-imino-N-(naphthalen-2-ylmethyl)-d-lyxitol] | – | – | IC50 ([1]; read-out: IC50 GMIIb, 2 mM pNP-Man, pH 6.0, listed as N-2-naphtylmethyl): 2.4 µM; selectivity index (SI) toward Golgi-type enzymes [3]: > 100
27 | 0.45 ± 0.08 µM | 12 ± 1.3 µM | OCC1C(O)C(O)CN1CCc1cccc2ccccc12 (stereo not drawn) [Compound 18, 1,4-Dideoxy-1,4-imino-N-(2-(naphthalen-1-yl)ethyl)-d-lyxitol] | – | – | Ki [1, 5]: 0.16 µM; Ki ([1]; read-out: Ki(GMIIb)): 0.15 µM; Ki ([2]; read-out: Ki LManII, pH 5.2): 3.9 µM
18 | – | – | Cl.N=C(N)NCCCCCCCCCCN1C[C@@H](O)[C@@H](O)[C@H]1CO [Compound 25, 1,4-Dideoxy-N-(10-guanidinodecyl)-1,4-imino-d-lyxitol hydrochloride] | 0.45 ± 0.1 µM | 8.3 ± 2.1 µM | –
35 | – | – | Cl.N=C(N)CCCCCCCCCN1C[C@@H](O)[C@@H](O)[C@H]1CO [Compound 26, N-(9-amidinononyl)-1,4-dideoxy-1,4-imino-d-lyxitol hydrochloride] | 0.19 ± 0.02 µM | 6.7 ± 1.2 µM | Ki [1]: 0.04 µM; Ki ([2]; Ki LManII, pH 5.2): 3.2 µM

— PMC7614232 (Organic & biomolecular chemistry, 2022)
